Data published in PMC5327638 (Theranostics, 2017).

Experiments:
[1] = system: MDAMB231 X4 tumor-bearing Balb/c nude mice; test: In vivo SPECT imaging in tumor-bearing mice; design: species or system mouse; settings: i.v., 50 μg, 10 MBq; 24 hrs post-injection; n=5
[2] = system: MDAMB231 X4 tumor-bearing Balb/c nude mice; test: Biodistribution by radiodetection; assay type: in vivo, mouse; settings: 24 h after i.v. 50 μg (10 MBq), ^111In
How it was run: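 Tracer was labelled with 111In alone or with 111In plus 165Ho, and 50 μg (10 MBq) was given i.v.; some mice had SPECT at 24 h first. Mice were killed at 24 h, and tissues were excised and weighed; dual-label samples were halved before weighing. Gamma counting used 245 keV for 60 s. cpm were converted to MBq, corrected for decay and counting efficiency. %ID/g = (MBq in tissue/injected dose ×100%)/tissue weight.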

[3] = target: chemokine receptor 4 (CXCR4), MDAMB231 X4 cells (Homo sapiens, UniProt P61073); test: Fluorescence flow cytometry saturation binding
How it was run: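 Trypsinised cells (300000 per aliquot) were exposed to tracer at 0–1000 nM in 0.1% BSA/PBS for 1 hr at 4 °C, washed three times and resuspended. Flow cytometry used a 635 nm laser with a […] filter. Mean fluorescence counts gave saturation curves. Triplicates, total n=6.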

chemokine receptor 4 (CXCR4), MDAMB231 X4 cells, sequence (P61073 whole entry): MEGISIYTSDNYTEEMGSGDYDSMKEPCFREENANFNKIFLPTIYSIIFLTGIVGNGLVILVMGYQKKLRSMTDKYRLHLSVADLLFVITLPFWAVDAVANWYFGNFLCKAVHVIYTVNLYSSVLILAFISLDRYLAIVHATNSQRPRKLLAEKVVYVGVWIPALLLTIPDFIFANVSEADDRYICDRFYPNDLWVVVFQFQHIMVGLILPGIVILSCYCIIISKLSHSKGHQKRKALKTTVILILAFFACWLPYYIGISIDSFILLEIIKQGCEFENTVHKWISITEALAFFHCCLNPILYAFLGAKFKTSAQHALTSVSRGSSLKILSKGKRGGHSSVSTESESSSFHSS

CC(=O)N[C@@H](CCCNC(=N)N)C(=O)N[C@@H](CCCNC(=N)N)C(=O)N[C@@H](Cc1ccc2ccccc2c1)C(=O)N[C@H]1CSSC[C@@H](C(=O)N[C@@H](CCCNC(=N)N)C(N)=O)NC(=O)[C@H](CCCNC(N)=O)NC(=O)[C@H](CCCNC(=N)N)NC(=O)[C@H](Cc2ccc(O)cc2)NC(=O)[C@@H]2CCCN2C(=O)[C@@H](CCCCNC(=O)CCCNC(=O)[C@H](CCCCNC(=O)CCCCCN2C(=CC=CC=CC3=[N+](CCCCS(=O)(=O)O)c4ccc(S(=O)(=O)[O-])cc4C3(C)C)C(C)(C)c3cc(S(=O)(=O)O)ccc32)NC(=O)CN(CCN(CC(=O)O)CC(=O)O)CCN(CC(=O)O)CC(=O)O)NC(=O)[C@H](CCCNC(=N)N)NC(=O)[C@H](CCCNC(N)=O)NC(=O)[C@H](Cc2ccc(O)cc2)NC1=O (single isomer, unassigned) [^111In-hybrid-Cy5-Ac-TZ14011, metal not drawn]
uptake on SPECT images [1]: high uptake in the liver and kidneys as well as in the tumor | uptake in tumor exceeding uptake in muscle, factor [2]: 6

CC(=O)N[C@@H](CCCNC(=N)N)C(=O)N[C@@H](CCCNC(=N)N)C(=O)N[C@@H](Cc1ccc2ccccc2c1)C(=O)N[C@H]1CSSC[C@@H](C(=O)N[C@@H](CCCNC(=N)N)C(N)=O)NC(=O)[C@H](CCCNC(N)=O)NC(=O)[C@H](CCCNC(=N)N)NC(=O)[C@H](Cc2ccc(O)cc2)NC(=O)[C@@H]2CCCN2C(=O)[C@@H](CCCCNC(=O)CCCNC(=O)[C@H](CCCCNC(=O)CCCCCN2C(=CC=CC=CC3=[N+](CCCCS(=O)(=O)O)c4ccc(S(=O)(=O)[O-])cc4C3(C)C)C(C)(C)c3cc(S(=O)(=O)O)ccc32)NC(=O)CN(CCN(CC(=O)O)CC(=O)O)CCN(CC(=O)O)CC(=O)O)NC(=O)[C@H](CCCNC(=N)N)NC(=O)[C@H](CCCNC(N)=O)NC(=O)[C@H](Cc2ccc(O)cc2)NC1=O (single isomer, unassigned) [hybrid-Cy5-Ac-TZ14011]
Kd [3]: 245 ± 65 nM | maximum signal intensity, flow cytometry ([3]; Cy5, saturation binding, n=6): 1100 fluorescence counts

CC(=O)N[C@@H](CCCNC(=N)N)C(=O)N[C@@H](CCCNC(=N)N)C(=O)N[C@@H](Cc1ccc2ccccc2c1)C(=O)N[C@H]1CSSC[C@@H](C(=O)N[C@@H](CCCNC(=N)N)C(N)=O)NC(=O)[C@H](CCCNC(N)=O)NC(=O)[C@H](CCCNC(=N)N)NC(=O)[C@H](Cc2ccc(O)cc2)NC(=O)[C@@H]2CCCN2C(=O)[C@@H](CCCCNC(=O)CCCNC(=O)[C@H](CCCCNC(=O)CCCCCN2C(=CC=CC=CC3=[N+](CCCCS(=O)(=O)O)c4ccc(S(=O)(=O)[O-])cc4C3(C)C)C(C)(C)c3cc(S(=O)(=O)O)ccc32)NC(=O)CN(CCN(CC(=O)O)CC(=O)O)CCN(CC(=O)O)CC(=O)O)NC(=O)[C@H](CCCNC(=N)N)NC(=O)[C@H](CCCNC(N)=O)NC(=O)[C@H](Cc2ccc(O)cc2)NC1=O (single isomer, unassigned) [^111In(^165Ho)-hybrid-Cy5-Ac-TZ14011, metal not drawn]
tumor to muscle ratio (T/M), radiodetection ([2]; n=3-5): 4.38 ± 1.51
